Assay outcomes deposited in PubChem BioAssay by Sanford-Burnham Center for Chemical Genomics.
Shown are actives, neighbours in structure and some others; about 4.1% of the full set was active somewhere.
Apaf-1 inh = inhibitors of human Apaf-1 apoptosome, primary screen, biochemical, DEVD-Rh110 fluorescence, uHTS. 330,000 compounds, 0.71% hits. Apoptotic protease-activating factor 1 (Homo sapiens), O14727. inhibition, % at 20 µM. reconstituted apoptosome caspase-3 activity. AID 489030, 2010; active = inhibition of at least 40% at 20 µM
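Material: biochemical Apaf-1 apoptosome reconstitution. Medium: Hepes buffer, pH 7.5. Also added: cytochrome c activation, bis-DEVD rhodamine 110 substrate. Timing: 30 min compound preincubation, 50 min activation, room temperature. Measured by: rhodamine 110 fluorescence at Ex 480/Em 540 nm.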
Mdm2 MdmX PPI = inhibitors of human Mdm2-MdmX association, primary screen, cell-based, luminescence, split luciferase, SaOS-2, uHTS | 330,000 compounds, 3% hits | Protein Mdm4 (Homo sapiens) + E3 ubiquitin-protein ligase Mdm2 (Homo sapiens), … | inhibition, % at 8 µM | SaOS-2 split-luciferase Mdm2/MdmX complementation;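 active = inhibition of at least 50% at 8 µM in the primary screen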
UBC13 inh = UBC13 polyubiquitin chain formation inhibitors, primary screen, biochemical, TR-FRET, uHTS; Ubiquitin-conjugating enzyme E2 N (Homo sapiens), P61088; inhibition, % at 20 µM; 330,000 compounds, 0.47% hits; AID 485273, 2010; in the data active = inhibition above about 45%, passing the limit was not always enough
Target sequence (P61088 whole entry, looked up): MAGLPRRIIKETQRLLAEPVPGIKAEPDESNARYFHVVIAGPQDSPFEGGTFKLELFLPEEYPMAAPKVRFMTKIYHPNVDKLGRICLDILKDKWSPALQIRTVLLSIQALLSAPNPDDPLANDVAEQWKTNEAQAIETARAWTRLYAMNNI
CHOP UPR activ = activators of apoptotic CHOP UPR arm, primary screen, cell-based, CHO-CHOP luciferase reporter, luminescence, uHTS; UPR activation; percent of tunicamycin response over DMSO baseline; activation, % at 10 µM; 330,000 compounds, 0.34% hits; AID 449763, 2010;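 active = at 10 µM dose, activation of 40% or more, normalized to positive control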
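Dosing – one dose, 10 µM in 0.5% DMSO · System – CHO-CHOP cells, stable luciferase reporter of PERK-eIF2a-CHOP signalling · Input – 500 cells/well · Control set – tunicamycin 10 µg/mL final as positive, DMSO-only wells as negative · Timing – 6 h compound treatment, 37 °C · Measure – % activation vs tunicamycin · Technique – luminescence read with Steady-Glo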
XBP1 UPR activ = activators of adaptive XBP1 UPR arm, primary screen, cell-based, CHO-XBP1 luciferase reporter, luminescence, uHTS; IRE1-XBP1 UPR activation; percent of tunicamycin response, DMSO as zero; activation, % at 20 µM; 330,000 compounds, 0.33% hits; AID 463104, 2010;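 active = versus positive control, 20 µM dose yields 30% or more activation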
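Material: CHO-XBP1 cells stably carrying IRE1-XBP1-driven luciferase reporter | Medium: F12 with 10% serum | Compound dosing: 20 µM single concentration, DMSO 1% | Incubation: Overnight seeding at 37 °C, 6 h compound treatment at 37 °C | Detection: Steady-Glo luminescence read | Read-out basis: % activation of reporter signal versus tunicamycin and DMSO controls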
Mdm2-MdmX conf = Mdm2-MdmX complex disruptors, retested hits, confirmation, luminescence, single concentration. shares compounds with Mdm2 MdmX PPI. Mdm2-MdmX binding, luminescent assay. inhibition, % at 8 µM. 10,000 compounds, 55% hits. AID 489028, 2010; in the data active = inhibition above about 40%
Full FLuc ctr = full-length luciferase signal inhibition, confirmation, counter-screen for Mdm2/MdmX interaction inhibitor project, cell-based, single concentration, SaOS-2 | 6,200 compounds, 77% hits | AID 504607, 2011 | SaOS-2 full-length luciferase counterscreen, luminescence | shares compounds with Mdm2 MdmX PPI | inhibition, % at 8 µM;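 active = mean inhibition at 8 µM reaching about 37%, which flags the compound as non-specific, limit read from the data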;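 note: p53-null SaOS-2 cells with luciferase driven by a doxycycline-inducible promoter; compound on cells about two nights before reading with doxycycline added after day one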
Large screens that a line does not name were inactive (follow-up assays come after a bar, where shown).

Oc1ccc(-c2nccc(-c3ccc(F)cc3)n2)cc1	none
Cc1nsc(Nc2ccc([N+](=O)[O-])cc2)c1C#N	Mdm2 MdmX PPI 79.0 | Mdm2-MdmX conf 55.1 | Full FLuc ctr 89.2
Cc1ccnc(NC(=O)c2ccccc2NC(=O)c2ccc(Cl)cc2Cl)c1	Mdm2 MdmX PPI 63.8 | Mdm2-MdmX conf 57.0 | Full FLuc ctr 65.7
COc1ccc(C(=O)Nc2cc(C)nn2-c2nc3ccccc3[nH]2)c(OC)c1	Mdm2 MdmX PPI 51.2 | Mdm2-MdmX conf inactive
Cc1cc(C)c2oc(C(=O)Nc3ccc(S(=O)(=O)N4CCC(C)CC4)cc3)cc(=O)c2c1	none
CC[C@]12c3[nH]c4cc(CCC(=O)N(C)C)ccc4c3CCN1C(=O)[C@@H](CC(=O)NCC13CC4CC(CC(C4)C1)C3)C[C@@H]2C(=O)N1CCN(C(=O)c2ccco2)CC1	Mdm2 MdmX PPI 50 (no result: UBC13 inh) | Mdm2-MdmX conf inactive
C/C(=N\NC(=O)CCc1ccccc1)c1ccc(Br)cc1	none
N#Cc1c(C(F)(F)F)cc(-c2ccccc2)nc1SCC(=O)Nc1sc2c(c1C#N)CCC2	Mdm2 MdmX PPI 72 | Mdm2-MdmX conf 64 | Full FLuc ctr 55
Cc1cc(C)n(-c2ccc3cccc(NS(C)(=O)=O)c3n2)n1	Mdm2 MdmX PPI 74 | Mdm2-MdmX conf 44 | Full FLuc ctr inactive
CCN(CC)CCN(C(=O)Cn1nnc(-c2ccc(OC)c(OC)c2)n1)C(C(=O)NC1CCCC1)c1ccc(F)cc1 (configuration not stated)	Mdm2 MdmX PPI 75 | Mdm2-MdmX conf inactive
CCC(CC)c1nnc(NC(=O)c2cccc(S(=O)(=O)N3CCc4ccccc43)c2)s1	none
CCc1cc2ccc(OC)cc2nc1SCC(=O)Nc1cc(C)on1	Mdm2 MdmX PPI 50.3 | Mdm2-MdmX conf inactive
CN1CCc2c(sc(NC(=O)c3ccc(S(=O)(=O)N4CCc5ccccc54)cc3)c2C(N)=O)C1	Mdm2 MdmX PPI 96.3 | Mdm2-MdmX conf 82.8 | Full FLuc ctr inactive
Nc1ncnc2c1nc(Br)n2[C@@H]1O[C@@H]2COP(=O)(O)O[C@H]2[C@H]1O	none
CNC(=O)c1c(NC(=O)c2ccc(S(=O)(=O)N3CCCc4ccccc43)cc2)sc2c1CCN(C)C2	none
O=C(Nc1cc(Sc2ccccn2)cc([N+](=O)[O-])c1)c1cccc(Cl)c1	none
COCC(C)n1c(SCc2cc(=O)n3cc(C)ccc3n2)nc2ccccc2c1=O (configuration not stated)	Mdm2 MdmX PPI 51.0 | Mdm2-MdmX conf inactive
Cc1cccc(Nc2nc(N3CCOCC3)nc(N3CCOCC3)n2)c1	Mdm2 MdmX PPI 51 | Mdm2-MdmX conf inactive
COc1ccc(CN2CCC(=O)N([C@H](CO)c3ccccc3)CC2)cc1	none
CCC(CO)Oc1cc(NC(=O)c2ccccc2Cl)c2ncn(C(C)C)c2c1 (configuration not stated)	none
CCn1c(Oc2ccccc2C)nc2c1c(=O)n(C)c(=O)n2C	Mdm2 MdmX PPI 57 | Mdm2-MdmX conf 42 | Full FLuc ctr 43
CC(=O)Nc1nonc1-c1nc2ccccc2n1Cc1ccccc1	Mdm2 MdmX PPI 69.9 | Mdm2-MdmX conf 65.6 | Full FLuc ctr 117.7
COc1ccc(/C=C(/NC(=O)/C=C/c2ccccc2)C(=O)NCCCCCC(=O)O)cc1	none
Cc1cccc(C(=O)O/N=C(\N)c2ccccn2)c1	Mdm2 MdmX PPI 65.1 | Mdm2-MdmX conf 63.0 | Full FLuc ctr 99.6
N#C/C(=N\Nc1ccc(Cl)cc1)C(=O)c1ccsc1	Mdm2 MdmX PPI 69 | Mdm2-MdmX conf inactive | Full FLuc ctr 74
CC(C)(C)OC(=O)[C@H](Cc1ccccc1)NC(=O)c1[nH]cnc1C(=O)Nc1ccc(Cl)cc1	Mdm2 MdmX PPI 50.9 | Mdm2-MdmX conf inactive
O=C(O)c1cc(O)ccc1NC(=O)c1cccc2ccccc12	none
CCOc1cc(CN2CCc3c([nH]c4ccccc34)C2)ccc1OC	none
COc1ccccc1OCCOc1ccc(/C=C2/C(=N)N3OC(C)=CC3=NC2=O)cc1OC	none
CC(=O)N1CCC(C(=O)N2CCN(S(=O)(=O)c3ccc(F)cc3)CC2)CC1	none
CNC[C@H](Cc1cccc2ccccc12)NC[C@H](CCSC)NCC1CCC(C(C)(C)C)CC1 (some centres not stated)	Apaf-1 inh 65, Mdm2 MdmX PPI 60, UBC13 inh 86 | Mdm2-MdmX conf inactive
COc1cc(/C=N/NC(N)=O)ccc1OCC(=O)Nc1cc(C)c(C)cc1Br	Mdm2 MdmX PPI 81.4 | Mdm2-MdmX conf 49.5 | Full FLuc ctr 105.6
CCN1CCN(c2nc(-c3ccccc3)c3ccccc3n2)CC1	none
O=[N+]([O-])c1ccc(O)c(/C=N/NC(=S)Nc2ccc(Cl)cc2Cl)c1	Mdm2 MdmX PPI 77.7 | Mdm2-MdmX conf 47.8 | Full FLuc ctr 41.3
CCCCn1c(CN2CCN(c3cccc(Cl)c3)CC2)nc2c1c(=O)[nH]c(=O)n2C	Mdm2 MdmX PPI 53 | Mdm2-MdmX conf 62 | Full FLuc ctr 57
Cc1ccc(N(C)S(=O)(=O)c2ccc(-c3cnc(C4CC4)o3)cc2)cc1	Mdm2 MdmX PPI 61 | Mdm2-MdmX conf 55 | Full FLuc ctr 79
N#Cc1ccc(-c2ccccc2)nc1SCC(=O)c1cccc(Cl)c1	none
O=C(CC1CS(=O)(=O)CC1CC(=O)Nc1ccc2c(c1)OCCO2)Nc1ccc2c(c1)OCCO2 (configuration not stated)	Mdm2 MdmX PPI 63.2 | Mdm2-MdmX conf 76.6 | Full FLuc ctr 90.0
